# Experimental data as given in ChEMBL document CHEMBL3596119, “Synthesis and biological characterization of a promising F-18 PET tracer for vesicular acetylcholine transporter” (Bioorg Med Chem, 2015).
# Assays:
# [1] = Displacement of [3H]DTG from sigma2 receptor in rat liver membrane homogenates; format: cell membranes
# In short: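 Run on rat liver membrane homogenate (~300 μg protein) with ~5 nM [3H]DTG plus 1 μM (+)-pentazocine to mask σ1 sites. 10 μM haloperidol defined nonspecific binding. IC50 came from nonlinear regression.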
# [2] = target: Sigma non-opioid intracellular receptor 1 (Cavia porcellus, UniProt Q60492); test: Displacement of (+)-[3H]pentazocine from sigma1 receptor in guinea pig brain membrane homogenates; format: cell membranes
# Sigma non-opioid intracellular receptor 1, sequence (Q60492 whole entry): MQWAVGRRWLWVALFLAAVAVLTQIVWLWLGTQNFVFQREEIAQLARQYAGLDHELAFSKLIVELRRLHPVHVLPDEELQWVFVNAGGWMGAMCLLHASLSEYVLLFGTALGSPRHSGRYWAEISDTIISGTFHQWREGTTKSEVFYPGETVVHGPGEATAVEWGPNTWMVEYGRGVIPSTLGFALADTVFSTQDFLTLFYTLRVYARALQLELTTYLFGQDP
# In short: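 Run on guinea pig brain membrane homogenate (~300 μg protein) with 5 nM (+)-[3H]pentazocine. 10 μM haloperidol defined nonspecific binding. IC50 came from nonlinear regression with a one-site fit.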
# [3] = target: T1, Vesicular acetylcholine transporter (Homo sapiens, UniProt Q16572); test: Displacement of [3H]-vesamicol from human VAChT after 24 hrs by liquid scintillation spectrometry analysis
# T1 sequence (Q16572 whole entry): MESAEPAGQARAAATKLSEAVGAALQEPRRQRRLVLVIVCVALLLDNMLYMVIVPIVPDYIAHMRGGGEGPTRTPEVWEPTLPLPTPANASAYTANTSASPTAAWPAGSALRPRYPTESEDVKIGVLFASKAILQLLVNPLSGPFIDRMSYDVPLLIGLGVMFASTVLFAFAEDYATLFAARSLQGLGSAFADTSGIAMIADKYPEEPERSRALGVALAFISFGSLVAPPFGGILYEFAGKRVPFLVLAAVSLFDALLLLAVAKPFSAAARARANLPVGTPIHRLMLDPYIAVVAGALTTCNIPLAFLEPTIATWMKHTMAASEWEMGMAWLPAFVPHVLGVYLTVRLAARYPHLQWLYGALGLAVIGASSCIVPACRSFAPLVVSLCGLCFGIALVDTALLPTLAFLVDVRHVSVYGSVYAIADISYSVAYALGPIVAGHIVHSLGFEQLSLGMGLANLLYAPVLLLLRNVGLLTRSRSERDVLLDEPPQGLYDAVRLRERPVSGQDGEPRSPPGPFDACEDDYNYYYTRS
Compound,Ki [1] [µM],Ki [2] [µM],Ki [3] [µM]
O=C(c1ccc(OCCOCCOCCF)cc1)C1CCN([C@@H]2Cc3ccccc3C[C@H]2O)CC1,> 10,> 10,0.00123
O=C(c1ccc(OCCF)cc1)C1CCN([C@@H]2Cc3ccccc3C[C@H]2O)CC1,1.89,0.0132,0.00174
O=C(c1ccc(OCCOCCF)cc1)C1CCN([C@@H]2Cc3ccccc3C[C@H]2O)CC1,8.2,1.58,0.00087
O=C(c1ccc(F)cc1)C1CCN([C@@H]2Cc3c(O)cccc3C[C@H]2O)CC1,1.85,8.64,0.00464
O=C(c1ccc(F)cc1)C1CCN([C@@H]2Cc3cccc(OCCF)c3C[C@H]2O)CC1 (racemic),7.15,> 10,
O=C(c1ccc(F)cc1)c1cccc2c1C[C@@H](N1CCC(c3ccccc3)CC1)[C@H](O)C2,0.251,,
O=C(c1ccc(F)cc1)C1CCN([C@@H]2Cc3c(cccc3OCCF)C[C@H]2O)CC1 (racemic),> 10,0.821,
O[C@@H]1CCCC[C@H]1N1CCC(c2ccccc2)CC1 [VESAMICOL],0.346,,
"O=C(c1ccc(F)cc1)C1CCN(C2Cc3c(cccc3OCCF)CC2O)CC1 (single isomer, unassigned; (-))",> 10,,
O=C(c1ccc(F)cc1)C1CCN([C@@H]2Cc3cccc(O)c3C[C@H]2O)CC1,2.6,0.0287,0.0562
"O=C(c1ccc(F)cc1)C1CCN(C2Cc3c(cccc3OCCF)CC2O)CC1 (single isomer, unassigned; (+))",7.8,,
